Measurements: ChEMBL document CHEMBL1153760, “Identification and structure-activity relationships of chromene-derived selective estrogen receptor modulators for treatment of postmenopausal symptoms” (J Med Chem, 2009)
The source made the active and inactive calls. No cut-off for these calls is given here.

Tests used:
Rattus norvegicus [1] = test: Decrease in bone resorption in ovariectomized rat assessed as decrease in urine deoxypyridinoline level at 0.003 to 0.3 mg/kg, po administered daily measured after 6 weeks; type: functional, organism-based
In short: (§1)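 Adult (>6 months) female rats, housed singly on a casein-based diet, ovariectomized under sterile conditions and anesthesia; 6-14 per group. From 24 h after surgery, daily oral gavage of an aqueous suspension in 0.5% Methocel for 2 or 6 weeks. […] Urine deoxypyridinoline measured as bone-resorption marker.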

Rattus norvegicus [2] = test: Increase in uterine weight in po dosed ovariectomized rat osteopenia model administered daily measured after 6 weeks; type: functional, organism-based
Rattus norvegicus [3] = test: Increase in uterine weight in ovariectomized rat osteopenia model at 1 mg/kg, po administered daily measured after 6 weeks; type: functional, organism-based; set-up: dose 1 mg/kg
Rattus norvegicus [4] = test: Estrogenic activity in ovariectomized rat assessed as increase in uterine epithelial thickness at 0.1 mg/kg, po administered daily measured after 6 week by immunohistochemical analysis; type: functional, organism-based; set-up: dose 0.1 mg/kg
Rattus norvegicus [5] = test: Estrogenic activity in ovariectomized rat assessed as minor increase in uterine epithelial thickness at 0.001 to 0.3 mg/kg, po administered daily measured after 6 week by immunohistochemical analysis; type: functional, organism-based
Rattus norvegicus [6] = test: Effect on bone turnover in po dosed ovariectomized rat assessed as prevention of tibial bone loss administered daily measured after 6 weeks by ex vivo peripheral quantitative computerized tomography; type: functional, organism-based
Rattus norvegicus [7] = test: Effect on bone turnover in ovariectomized rat assessed as prevention of tibial bone density at 0.3 mg/kg, po administered daily measured after 6 weeks by ex vivo peripheral quantitative computerized tomography; type: functional, organism-based; set-up: dose 0.3 mg/kg
Rattus norvegicus [8] = test: Decrease in plasma cholesterol level in ovariectomized rat osteopenia model at 0.01 to 0.1 mg/kg, po administered daily measured after 6 weeks; type: functional; set-up: scale not given: the % may be the effect or the level left; conditions: dose mg/kg 0.01-0.1
Rattus norvegicus [9] = test: Decrease in plasma cholesterol level in ovariectomized rat osteopenia model at 0.003 to 0.3 mg/kg, po administered daily measured after 2 weeks; type: functional, organism-based
Rattus norvegicus [10] = test: Decrease in plasma cholesterol level in ovariectomized rat osteopenia model at 0.03 mg/kg, po administered daily measured after 6 weeks; type: functional; set-up: scale not given: the % may be the effect or the level left
Rattus norvegicus [11] = test: Decrease in plasma cholesterol level in ovariectomized rat osteopenia model at 0.3 mg/kg, po administered daily measured after 6 weeks; type: functional; set-up: scale not given: the % may be the effect or the level left
Rattus norvegicus [12] = test: Increase in vaginal fluidity in po dosed ovariectomized rat administered daily measured after 2 weeks […]; type: functional, organism-based
In short: (§2)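 Ovariectomized adult female rats dosed daily by oral gavage (0.5% Methocel suspension) for 2 or 6 weeks from 24 h after surgery. Vaginal fluid collected with a cotton swab and its absolute weight determined per animal.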

Rattus norvegicus [13] = test: Increase in vaginal fluidity in ovariectomized rat at 0.1 mg/kg, po administered daily measured after 6 weeks by cytology analysis; type: functional, organism-based; set-up: dose 0.1 mg/kg; in short: as §2
Rattus norvegicus [14] = test: Decrease in tail skin temperature rise in morphine-addicted Sprague-Dawley rat hot flush model at 0.01 to 10 mg/kg, po administered daily measured for 60 mins after naloxone-induced morphine withdrawal; type: functional, organism-based
In short: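 Ovariectomized adult female Sprague-Dawley rats (3 months), 8-25 per group; oral gavage starting 6 days post-ovariectomy, sesame oil vehicle, suspension. Morphine given sc at 75 and 150 mg on treatment days 3 and 5. On the last day, under ketamine (80 mg/kg, im), tail thermistor; baseline about 20 min, then naloxone 2.0 mg/kg sc and tail skin temperature recorded 60 min. Multiple comparisons at each time point.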

Estrogen receptor beta = Estrogen receptor beta (Homo sapiens, UniProt Q92731); test: Inhibition of fluormone ES2 binding to estrogen receptor beta after 1 hr by fluorescence polarization assay
Estrogen receptor [15] = biological target: T1, Estrogen receptor (Homo sapiens, UniProt P03372); test: Displacement of radiolabeled estrogen from estrogen receptor alpha by scintillation counting
T1 sequence (P03372 whole entry): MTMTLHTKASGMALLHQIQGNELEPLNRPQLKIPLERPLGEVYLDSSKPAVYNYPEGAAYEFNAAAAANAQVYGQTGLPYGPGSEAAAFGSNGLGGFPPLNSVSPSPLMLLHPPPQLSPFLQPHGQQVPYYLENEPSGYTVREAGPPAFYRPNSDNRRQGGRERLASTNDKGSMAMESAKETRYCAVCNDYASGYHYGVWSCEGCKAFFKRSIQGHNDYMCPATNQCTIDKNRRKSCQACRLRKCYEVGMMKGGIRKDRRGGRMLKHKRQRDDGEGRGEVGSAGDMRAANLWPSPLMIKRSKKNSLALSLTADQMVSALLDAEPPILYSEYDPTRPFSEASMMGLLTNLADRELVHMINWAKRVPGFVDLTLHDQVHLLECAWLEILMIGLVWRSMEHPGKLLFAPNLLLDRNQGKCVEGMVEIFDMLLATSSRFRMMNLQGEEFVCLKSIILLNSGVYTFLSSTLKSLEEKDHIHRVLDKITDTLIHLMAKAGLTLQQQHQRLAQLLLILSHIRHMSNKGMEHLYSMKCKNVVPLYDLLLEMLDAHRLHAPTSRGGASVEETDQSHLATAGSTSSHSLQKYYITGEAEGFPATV

Estrogen receptor [16] = biological target: T1, Estrogen receptor; test: Antagonist activity at estrogen receptor in human Ishikawa cells assessed as 17-beta-estradiol-induced alkaline phosphatase activity after 3 days by chemiluminescence assay; type: functional, cell-based
Rattus norvegicus [17] = species on record: Rattus norvegicus; test: animal or person; type: functional; conditions: Uterus, 72 h, route oral
[18] = Oral bioavailability in rat at 10 mg/kg administered as single dose by LC-MS/MS analysis; type: ADME, organism-based; conditions: in vivo
In short: (§3)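 Single-dose rat pharmacokinetics. IV dosing at 1-3 mg/kg as a solution in 10% β-cyclodextrin; oral gavage at 10 mg/kg as a uniform suspension in 0.5% methylcellulose. Blood (0.5 mL) collected into heparinized tubes by orbital sinus puncture after dosing. Plasma extracted into acetonitrile with an internal standard and analysed by LC-MS-MS against standards to obtain PK parameters.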

[19] = Cmax in rats after 10 mg/kg oral dose; type: ADME, organism-based; set-up: dose 10 mg/kg, route oral; conditions: rat, in vivo; in short: as §3
[20] = Tmax in rat at 10 mg/kg, po administered as single dose by LC-MS/MS analysis; type: ADME, organism-based; set-up: dose 10 mg/kg, route oral; conditions: in vivo; in short: as §3
[21] = Half life in rat at 10 mg/kg, po administered as single dose by LC-MS/MS analysis; type: ADME, organism-based; set-up: dose 10 mg/kg, route oral; conditions: in vivo; in short: as §3
[22] = AUC in rat at 10 mg/kg, po administered as single dose by LC-MS/MS analysis; type: ADME, organism-based; set-up: dose 10 mg/kg, route oral; conditions: plasma; in short: as §3
[23] = Cmax in rats after 2 mg/kg intravenous dose; type: ADME, organism-based; set-up: dose 2 mg/kg, route intravenous; conditions: rat, in vivo; in short: as §3
[24] = Tmax in rat at 2 mg/kg, iv administered as single dose by LC-MS/MS analysis; type: ADME, organism-based; set-up: dose 2 mg/kg, route intravenous; conditions: in vivo; in short: as §3
[25] = Half life in rat at 2 mg/kg, iv administered as single dose by LC-MS/MS analysis; type: ADME, organism-based; set-up: dose 2 mg/kg, route intravenous; conditions: in vivo; in short: as §3
[26] = AUC in rat at 2 mg/kg, iv administered as single dose by LC-MS/MS analysis; type: ADME, organism-based; set-up: dose 2 mg/kg, route intravenous; conditions: plasma; in short: as §3
Rattus norvegicus [27] = test: Increase in uterine weight in po dosed ovariectomized rat osteopenia model administered daily measured after 2 weeks; type: functional, organism-based
Rattus norvegicus [28] = test: Estrogenic activity in ovariectomized rat assessed as minor increase in uterine epithelial thickness at 0.1 to 1 mg/kg, po administered daily measured after 6 week by immunohistochemical analysis; type: functional, organism-based
Rattus norvegicus [29] = test: Decrease in bone resorption in ovariectomized rat assessed as decrease in urine deoxypyridinoline level at 0.1 to 1 mg/kg, po administered daily measured after 2 weeks; type: functional, organism-based; in short: as §1
Rattus norvegicus [30] = test: Decrease in plasma cholesterol level in po dosed ovariectomized rat osteopenia model administered daily measured after 2 weeks; type: functional, organism-based
Rattus norvegicus [31] = test: Increase in vaginal fluidity in ovariectomized rat at 1.4 mg/kg, po administered daily measured after 6 weeks by cytology analysis; type: functional, organism-based; set-up: dose 1.4 mg/kg
Rattus norvegicus [32] = test: Increase in vaginal secretion in ovariectomized rat at 0.1 to 1 mg/kg, po administered daily measured after 2 weeks by cytology analysis; type: functional, organism-based; in short: as §2
Rattus norvegicus [33] = test: Metabolite Cmax in rats after 10 mg/kg JNJ-1968990 oral dose; type: ADME, organism-based; set-up: dose 10 mg/kg, route oral; conditions: in vivo; in short: as §3
Rattus norvegicus [34] = test: Metabolite Cmax in rats after 2 mg/kg JNJ-1968990 intravenous dose; type: ADME, organism-based; set-up: dose 2 mg/kg, route intravenous; conditions: in vivo; in short: as §3
Rattus norvegicus [35] = test: Metabolic stability in rat assessed as 2-Methoxy-5R-(-)-[4-(2-piperidin-1-ylethoxy)-phenyl]-11,12-dihydro-5H-6,13-dioxabenzo[3,4]cyclohepta[1,2-a]-naphthalen-8-ol Tmax at 10 mg/kg, po administered as single dose by LC-MS/MS analysis; type: ADME, organism-based; set-up: dose 10 mg/kg, route oral; conditions: in vivo; in short: as §3
Rattus norvegicus [36] = test: Metabolic stability in rat assessed as 2-Methoxy-5R-(-)-[4-(2-piperidin-1-ylethoxy)-phenyl]-11,12-dihydro-5H-6,13-dioxabenzo[3,4]cyclohepta[1,2-a]-naphthalen-8-ol Tmax at 2 mg/kg, iv administered as single dose by LC-MS/MS analysis; type: ADME, organism-based; set-up: dose 2 mg/kg, route intravenous; conditions: in vivo; in short: as §3

Sequence of Estrogen receptor beta (Q92731 whole entry): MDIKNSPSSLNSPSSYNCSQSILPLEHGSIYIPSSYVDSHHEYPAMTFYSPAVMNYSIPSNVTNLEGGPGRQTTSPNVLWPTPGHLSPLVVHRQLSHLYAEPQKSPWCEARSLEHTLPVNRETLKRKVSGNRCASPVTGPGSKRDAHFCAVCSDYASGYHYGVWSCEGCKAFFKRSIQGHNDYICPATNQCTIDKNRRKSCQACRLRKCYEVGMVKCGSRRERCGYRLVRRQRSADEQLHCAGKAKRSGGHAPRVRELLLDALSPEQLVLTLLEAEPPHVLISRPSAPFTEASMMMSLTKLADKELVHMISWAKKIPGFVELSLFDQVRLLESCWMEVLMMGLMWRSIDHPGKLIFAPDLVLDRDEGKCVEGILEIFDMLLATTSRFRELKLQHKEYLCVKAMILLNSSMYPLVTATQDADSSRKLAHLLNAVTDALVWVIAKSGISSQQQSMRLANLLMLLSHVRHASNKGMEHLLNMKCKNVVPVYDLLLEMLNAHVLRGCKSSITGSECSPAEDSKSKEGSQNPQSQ

COc1ccc2c(c1)O[C@H](c1ccc(OCCN3CCCCC3)cc1)C1=C2CCOc2cc(OC)ccc21
Activity (Rattus norvegicus [1]): Active | Activity (Rattus norvegicus [2]): Dose-dependent effect | Activity (Rattus norvegicus [3]): inactive | Activity (Rattus norvegicus [4]): Active | Activity (Rattus norvegicus [5]): Active | Activity (Rattus norvegicus [6]): Dose-dependent effect | Activity (Rattus norvegicus [7]): Active | Activity (Rattus norvegicus [8]): 60% | Activity (Rattus norvegicus [9]): Active | Activity (Rattus norvegicus [10]): 50% | Activity (Rattus norvegicus [11]): 50% | Activity (Rattus norvegicus [12]): Dose-dependent effect | Activity (Rattus norvegicus [13]): Active | Activity (Rattus norvegicus [14]): Active | IC50 (Estrogen receptor beta): Not Active | IC50 (Estrogen receptor [15]): 64 nM | IC50 (Estrogen receptor [16]): 1740 nM | inhibition in vivo at 1 mg/kg (Rattus norvegicus [17]): 121% | bioavailability [18]: 30.8% | Cmax [19]: 168 ng/mL | Tmax [20]: 5 h | half-life [21]: 7.2 h | AUC [22]: 2270 ng·h/mL | Cmax [23]: 1040 ng/mL | Tmax [24]: 4.8 min | half-life [25]: 5.82 h | AUC [26]: 1390 ng·h/mL

COc1ccc2c(c1)OCCC1=C2[C@@H](c2ccc(OCCN3CCCCC3)cc2)Oc2cc(O)ccc21
Activity (Rattus norvegicus [27]): inactive | Activity (Rattus norvegicus [28]): Active | Activity (Rattus norvegicus [29]): Active | Activity (Rattus norvegicus [30]): Active | Activity (Rattus norvegicus [31]): Active | Activity (Rattus norvegicus [32]): inactive | IC50 (Estrogen receptor beta): 99 nM | IC50 (Estrogen receptor [15]): 5.8 nM | IC50 (Estrogen receptor [16]): 76 nM | inhibition in vivo at 1 mg/kg (Rattus norvegicus [17]): 130% | bioavailability [18]: 61% | Cmax [19]: 228 ng/mL | Tmax [20]: 6 h | half-life [21]: 18.6 h | AUC [22]: 6730 ng·h/mL | Cmax_metabolite (Rattus norvegicus [33]): 91.4 ng/mL | Cmax_metabolite (Rattus norvegicus [34]): 15.2 ng/mL | Tmax (Rattus norvegicus [35]): 8 h | Tmax (Rattus norvegicus [36]): 8 h
